Each structure is given as a SMILES string. Active and inactive are the calls of the source.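 How the source made its calls, unless noted: active means viability at or below 10% of carrier control in both of two separate runs; inconclusive means viability at or below 10% in only one of the two runs; inactive means the rest.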

The results in this text go back to PubChem BioAssay.

The nature of experiment [1]: Her2 expression decrease, cell viability multiplex – SKBR3 breast tumor cells, AlphaScreen, ATP viability, primary screen (AID 461;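 active means Her2 level under about 52% in both replicate screens, with viability over 70% of control, limit read from the data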;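 on Her2 level: lower value means less Her2 protein in the cells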;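 on viability: percent of carrier control wells set as 100% viability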). The settings on record: SKBR3 Her2 protein level, 18-24 h, measured here: SKBR3 viability, ATP luminescence, at 10 µM.
Experiment [2] deals with Receptor tyrosine-protein kinase erbB-2 (Homo sapiens) (UniProt P04626). The description is as above. The settings on record: 18-24 h, at 10 µM, stronger effect = lower value.
Experiment [3] in a line: reduced viability of SK-BR-3 breast cancer cells – cell-based, 24 h, human, pilot screen (AID 572).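 Further: compound exposure lasted between 18 and 24 h rather than exactly 24 h; 100% = carrier-treated control wells.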 The settings on record: SK-BR-3 viability, CellTiter-Glo luminescence, at 10 µM, stronger effect = lower value.
Experiment [4] can be described thus: HUVEC growth inhibition – cell-based, human, primary screen (AID 575;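 active means viability at or below 30% in both replicate assays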;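 further: 100% = median of untreated cell wells with 0.1% DMSO on each plate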). The settings on record: HUVEC proliferation, CellTiter-Glo luminescence, 72 h; at 10 µM; stronger effect = lower value. The procedure, abridged: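 Assay system: primary human umbilical vein endothelial cells / Buffer or medium: endothelial basal medium with 2% FBS plus growth supplements / Compound dosing: one dose, 10 µM final, 0.1% DMSO / Timing: 72 h treatment at 37 °C / Signal: CTG luminescence / Benchmarks: 32 DMSO-only cell-control wells (high), 32 MePR drug-control wells (low) per plate / Plate: collagen-coated 384-well format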

The nature of experiment [5]: H69AR cell proliferation blockers – human, duplicate replicates, primary screen (AID 580;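 active means viability at or under a set limit in both replicates, limit being median viability minus 3 SD, cut at about 48% in these data, passing the limit was not always enough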;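 further: 100% = mean luminescence of untreated wells and 0% = no signal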). The settings on record: H69AR lung tumor cells viability, ATP luminescence, 72 h; at 10 µM; stronger effect = lower value.
The nature of experiment [6]: MRP1 drug-resistance reversers in H69AR cells – cell-based, doxorubicin co-treatment, pilot screen (AID 601;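 active means viability loss from added drug above about 55%, and viability with drug at most 40%, in both replicates, limit read from the data, passing the limit was not always enough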). Particulars: CellTiter-Glo, 72 h, at 10 µM; for differential viability (reversal): stronger effect = higher value.
A short description of experiment [7]: yeast transport mutant growth inhibition pilot in 384-well plates, post-Golgi transport modulator project (AID 636; in the data active means inhibition above about 31%). Particulars: absorbance 615 nm, about 18 h, stronger effect = higher value.
A short description of experiment [8]: growth suppression of yeast trafficking mutant, preliminary HTS, modulators of trafficking downstream of Golgi apparatus project, 1536-format plate, OD 615 nm (AID 637; in the data active means inhibition above about 30%). Particulars: yeast transport mutant growth, absorbance 615 nm, 18 h; stronger effect = higher value.
The mark [9] stands for this setting: H69AR cells + 2 uM doxorubicin, measured here: viability with 2 uM doxorubicin, stronger effect = lower value.
The mark [10] stands for this setting: H69AR cells, compound alone cytotoxicity.

Chain of Receptor tyrosine-protein kinase erbB-2 (Homo sapiens) (P04626 whole entry, looked up): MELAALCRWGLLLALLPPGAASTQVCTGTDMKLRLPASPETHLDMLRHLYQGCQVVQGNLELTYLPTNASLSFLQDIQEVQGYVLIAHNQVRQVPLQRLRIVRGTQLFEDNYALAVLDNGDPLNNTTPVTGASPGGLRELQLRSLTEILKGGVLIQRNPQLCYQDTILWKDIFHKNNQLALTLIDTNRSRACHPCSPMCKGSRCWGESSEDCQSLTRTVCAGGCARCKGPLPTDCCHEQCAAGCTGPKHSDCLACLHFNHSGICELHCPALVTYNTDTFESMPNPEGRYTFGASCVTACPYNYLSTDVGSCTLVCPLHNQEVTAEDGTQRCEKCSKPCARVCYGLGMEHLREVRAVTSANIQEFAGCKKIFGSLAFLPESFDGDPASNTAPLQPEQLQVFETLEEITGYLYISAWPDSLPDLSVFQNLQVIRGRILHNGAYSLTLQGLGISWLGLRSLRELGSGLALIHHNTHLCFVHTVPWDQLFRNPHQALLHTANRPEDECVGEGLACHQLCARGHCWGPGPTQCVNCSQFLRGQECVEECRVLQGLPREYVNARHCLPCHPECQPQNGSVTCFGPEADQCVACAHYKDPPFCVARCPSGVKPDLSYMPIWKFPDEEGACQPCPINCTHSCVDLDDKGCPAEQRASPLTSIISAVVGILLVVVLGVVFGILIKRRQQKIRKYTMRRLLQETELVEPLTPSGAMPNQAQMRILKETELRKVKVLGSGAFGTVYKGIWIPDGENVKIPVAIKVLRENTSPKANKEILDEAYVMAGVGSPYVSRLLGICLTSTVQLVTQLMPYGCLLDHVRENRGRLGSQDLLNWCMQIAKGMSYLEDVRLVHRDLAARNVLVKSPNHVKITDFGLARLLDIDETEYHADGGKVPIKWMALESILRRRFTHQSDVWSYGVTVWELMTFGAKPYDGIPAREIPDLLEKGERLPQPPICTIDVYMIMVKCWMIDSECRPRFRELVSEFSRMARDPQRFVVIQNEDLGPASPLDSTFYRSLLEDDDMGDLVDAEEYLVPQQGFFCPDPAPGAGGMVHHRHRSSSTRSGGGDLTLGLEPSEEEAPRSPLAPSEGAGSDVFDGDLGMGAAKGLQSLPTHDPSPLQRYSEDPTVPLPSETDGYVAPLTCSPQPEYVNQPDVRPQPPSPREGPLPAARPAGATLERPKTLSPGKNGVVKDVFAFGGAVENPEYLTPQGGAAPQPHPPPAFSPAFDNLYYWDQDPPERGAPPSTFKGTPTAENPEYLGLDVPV

Broadly, the viability is a read-out of living cells in per cent, often relative to untreated cells. By inhibition is commonly meant the change of the read-out against control, counted positive when it falls. `COc1ccc(C(=O)N(CCN2CCOCC2)CC(=O)NC2CCCC2)cc1OC`: the viability in experiment [1] was 83.5%; in experiment [3], 83.5% (inactive); in experiment [4], 111% (inactive); in experiment [5] it was 91.6% (inactive); in experiment [6] (setting [9]), 92.4%; in experiment [6] (setting [10]), 91.6%. In addition, the Her2 level in experiment [2] is 106% (inactive). Further, the differential viability (reversal) in experiment [6] (H69AR cells + 2 uM doxorubicin) is -0.805% (inactive). The inhibition in experiment [7] was -0.8% (inactive); in experiment [8] it was 8.36% (inactive).

Regarding `O=c1c2cc(N3CCOCC3)ccc2[nH]c(=S)n1CCCN1CCCCC1`, the viability in experiment [1] was 83.5%; in experiment [3], 83.5% (inactive); in experiment [4], 84.9% (inactive); in experiment [5] it was 95.9% (inactive); in experiment [6] (setting [9]), 91.2%; in experiment [6] (setting [10]) it was 95.9%. In addition, in experiment [2], the Her2 level is 93.5% (inactive). The differential viability (reversal) in experiment [6] (H69AR cells + 2 uM doxorubicin) is 4.74% (inactive). In addition, the inhibition in experiment [7] was -4.59% (inactive); in experiment [8], -8.36% (inactive).

Take `CCC1SC2=NC(C)=C(C(=O)OC)C(c3ccc(C)cc3)N2C1=O` (stereo not given): the viability is 94% in experiment [1]; 94% (inactive) in experiment [3]; 109% (inactive) in experiment [4]; 99.6% (inactive) in experiment [5]; 90.6% in experiment [6] (setting [9]); 99.6% in experiment [6] (setting [10]). The Her2 level in experiment [2] was 96% (inactive). For the same molecule, the differential viability (reversal) in experiment [6] (H69AR cells + 2 uM doxorubicin) was 9% (inactive). For the same molecule, the inhibition in experiment [7] was -3.51% (inactive); in experiment [8], -1.59% (inactive).

With `COCCN(CCOC)S(=O)(=O)c1ccc(C(=O)Nc2nnc(C3CC3)o2)cc1`, the viability in experiment [1] is 75%; in experiment [3], 75% (inactive); in experiment [4], 80.5% (inactive); in experiment [5] it was 82.7% (inactive); in experiment [6] (setting [9]) it was 84.2%; in experiment [6] (setting [10]), 82.7%. Besides, the Her2 level in experiment [2] was 86% (inactive). Moreover, in experiment [6] (H69AR cells + 2 uM doxorubicin), the differential viability (reversal) was -1.53% (inactive). The inhibition in experiment [7] is -3.65% (inactive); in experiment [8] it was 1.48% (inactive).

Consider `CCOC(=O)c1nnc(-c2ccccc2)o1`, for which the viability in experiment [1] was 101%; in experiment [3] it was 101% (inactive); in experiment [4], 86.1% (inactive); in experiment [5], 88.1% (inactive); in experiment [6] (setting [9]), 79%; in experiment [6] (setting [10]), 88.1%. The Her2 level in experiment [2] is 87.5% (inactive). For the same molecule, the differential viability (reversal) in experiment [6] (H69AR cells + 2 uM doxorubicin) is 9.09% (inactive). The inhibition in experiment [7] was -1.56% (inactive); in experiment [8], -1.43% (inactive).

Turning to `Clc1ccc(CSc2nnc(Cn3cnc4ccccc43)o2)cc1`, the viability is 74.5% in experiment [1]; 74.5% (inactive) in experiment [3]; 48.2% (inactive) in experiment [4]; 99.2% (inactive) in experiment [5]; 97.2% in experiment [6] (setting [9]); 99.2% in experiment [6] (setting [10]). For the same molecule, the Her2 level in experiment [2] was 72% (inactive). Moreover, the differential viability (reversal) in experiment [6] (H69AR cells + 2 uM doxorubicin) is 2.03% (inactive). Moreover, the inhibition is -4.32% (inactive) in experiment [7] and -1.8% (inactive) in experiment [8].

Take `CCOC(=O)c1c(N)sn(-c2ccccc2)c1=S`: the viability was 87% in experiment [1]; 87% (inactive) in experiment [3]; 101% (inactive) in experiment [4]; 85.3% (inactive) in experiment [5]; 90.6% in experiment [6] (setting [9]); 85.3% in experiment [6] (setting [10]). The Her2 level in experiment [2] was 108% (inactive). Besides, in experiment [6] (H69AR cells + 2 uM doxorubicin), the differential viability (reversal) was -5.28% (inactive). In addition, the inhibition in experiment [7] is -0.9% (inactive); in experiment [8], 2.17% (inactive).

`O=C(OCc1nnc(-c2ccccc2)o1)c1ccc2ccccc2n1`: the viability in experiment [1] is 106%; in experiment [3] it was 106% (inactive); in experiment [4], 100% (inactive); in experiment [5], 89.4% (inactive); in experiment [6] (setting [9]), 90.1%; in experiment [6] (setting [10]) it was 89.4%. Besides, the Her2 level in experiment [2] was 116% (inactive). Further, in experiment [6] (H69AR cells + 2 uM doxorubicin), the differential viability (reversal) was -0.715% (inactive). For the same molecule, the inhibition was 3.15% (inactive) in experiment [7] and 23.2% (inactive) in experiment [8].

For `O=C(OCc1ccccc1F)c1ccc2c(c1)OCCO2`, the viability in experiment [1] is 122%; in experiment [3], 122% (inactive); in experiment [4] it was 103% (inactive); in experiment [5] it was 92% (inactive); in experiment [6] (setting [9]), 82.7%; in experiment [6] (setting [10]) it was 92%. Moreover, in experiment [2], the Her2 level is 86% (inactive). Also, the differential viability (reversal) in experiment [6] (H69AR cells + 2 uM doxorubicin) is 9.29% (inactive). Further, the inhibition in experiment [7] is -5.47% (inactive); in experiment [8] it was -5.08% (inactive).

As to `C=CCn1c(=O)[nH]c2cc(C(=O)N3CCN(c4cc(C)ccc4C)CC3)ccc2c1=O`, the viability in experiment [1] was 81.5%; in experiment [3] it was 81.5% (inactive); in experiment [4] it was 71.7% (inactive); in experiment [5], 41.3% (active); in experiment [6] (setting [9]), 33.6%; in experiment [6] (setting [10]) it was 41.3%. The Her2 level in experiment [2] is 79.5% (inactive). Moreover, the differential viability (reversal) in experiment [6] (H69AR cells + 2 uM doxorubicin) was 7.67% (inactive). Also, the inhibition in experiment [7] is -6.76% (inactive); in experiment [8] it was -0.83% (inactive).

On to `COc1cc(C2C(C#N)=C(N)Oc3cc(N)ccc32)cc(OC)c1OC` (stereo not given), for which the viability was 91.5% in experiment [1]; 91.5% (inactive) in experiment [3]; 42.1% (inactive) in experiment [4]; 32.3% (active) in experiment [5]; 61.1% in experiment [6] (setting [9]); 32.3% in experiment [6] (setting [10]). Further, in experiment [2], the Her2 level is 75% (inactive). In experiment [6] (H69AR cells + 2 uM doxorubicin), the differential viability (reversal) was -28.8% (inactive). For the same molecule, the inhibition is -4% (inactive) in experiment [7] and 8.03% (inactive) in experiment [8].

`CCOC(=O)Cn1c2c(c(=N)c3ccccc31)CCC2`: the viability was 122% in experiment [1]; 122% (inactive) in experiment [3]; 89.4% (inactive) in experiment [4]; 92.6% (inactive) in experiment [5]; 90.3% in experiment [6] (setting [9]); 92.6% in experiment [6] (setting [10]). Besides, the Her2 level in experiment [2] is 98% (inactive). Also, the differential viability (reversal) in experiment [6] (H69AR cells + 2 uM doxorubicin) is 2.31% (inactive). Further, the inhibition in experiment [7] is -6.27% (inactive); in experiment [8] it was -1.15% (inactive).

Turning to `CCOCCn1cnc2sc(C(=O)NCC(=O)OCC)c(C)c2c1=O`, the viability in experiment [1] was 95.5%; in experiment [3], 95.5% (inactive); in experiment [4] it was 86.6% (inactive); in experiment [5], 86.8% (inactive); in experiment [6] (setting [9]), 88.7%; in experiment [6] (setting [10]), 86.8%. Besides, the Her2 level in experiment [2] is 90% (inactive). Besides, the differential viability (reversal) in experiment [6] (H69AR cells + 2 uM doxorubicin) is -1.89% (inactive). For the same molecule, the inhibition was -2.37% (inactive) in experiment [7] and 2.9% (inactive) in experiment [8].

In the case of `CCN(C(=O)c1cc(Cl)ccc1OC)C1CCCCC1`, the viability is 86.5% in experiment [1]; 86.5% (inactive) in experiment [3]; 101% (inactive) in experiment [4]; 83.8% (inactive) in experiment [5]; 94.4% in experiment [6] (setting [9]); 83.8% in experiment [6] (setting [10]). In addition, the Her2 level in experiment [2] was 104% (inactive). The differential viability (reversal) in experiment [6] (H69AR cells + 2 uM doxorubicin) is -10.6% (inactive). Besides, the inhibition in experiment [7] is -2.86% (inactive); in experiment [8] it was -2.5% (inactive).
